Assay results of several laboratories.
Protocols differ between the studies behind these lines.
Target: Tyrosine-protein kinase receptor UFO (AXL, Homo sapiens, UniProt P30530)
Sequence (P30530 26-894, as in one of the studies): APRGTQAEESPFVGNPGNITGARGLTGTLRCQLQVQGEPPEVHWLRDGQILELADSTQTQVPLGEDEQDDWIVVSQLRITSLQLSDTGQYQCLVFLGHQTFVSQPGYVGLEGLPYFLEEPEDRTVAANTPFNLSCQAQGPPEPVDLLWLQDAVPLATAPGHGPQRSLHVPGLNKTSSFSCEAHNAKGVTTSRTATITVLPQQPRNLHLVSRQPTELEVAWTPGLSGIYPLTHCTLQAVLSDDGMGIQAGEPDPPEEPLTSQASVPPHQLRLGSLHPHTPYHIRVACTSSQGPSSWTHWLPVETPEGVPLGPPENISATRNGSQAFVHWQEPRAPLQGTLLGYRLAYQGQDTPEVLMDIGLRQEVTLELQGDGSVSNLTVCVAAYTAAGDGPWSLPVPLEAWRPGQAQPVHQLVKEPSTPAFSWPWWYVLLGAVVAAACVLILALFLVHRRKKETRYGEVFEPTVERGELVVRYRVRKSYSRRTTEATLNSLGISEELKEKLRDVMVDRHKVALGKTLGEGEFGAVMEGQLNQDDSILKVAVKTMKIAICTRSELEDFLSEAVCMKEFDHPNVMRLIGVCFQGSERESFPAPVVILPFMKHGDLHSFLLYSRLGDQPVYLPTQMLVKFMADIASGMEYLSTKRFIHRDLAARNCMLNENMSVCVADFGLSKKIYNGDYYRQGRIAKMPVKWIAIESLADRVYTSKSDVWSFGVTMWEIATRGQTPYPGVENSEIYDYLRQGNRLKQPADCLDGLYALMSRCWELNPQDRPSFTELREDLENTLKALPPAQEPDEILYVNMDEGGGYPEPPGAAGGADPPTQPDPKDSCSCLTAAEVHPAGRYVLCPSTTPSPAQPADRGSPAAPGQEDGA

SMILES | assay | setting | endpoint | result
CNC(=O)c1ccccc1Nc1nc(Nc2ccc(CO)nc2)ncc1Cl | enzyme activity, inhibitor | 1 µM | remaining activity | 2.06%
CC#CC(=O)N1CCC[C@H]1c1nc(-c2ccc(C(=O)Nc3ccccn3)cc2)c2c(N)nccn12 | enzyme activity, inhibitor | 1 µM | inhibition | 5%
COc1ccc2[nH]c3c4[nH]c5ccc(OC)cc5c4c4c(c3c2c1)C(=O)NC4=O | binding, competition with immobilised ligand | 1 µM | remaining binding | 30%
CS(=O)(=NC#N)c1ccccc1Nc1nc(Nc2ccc(CO)nc2)ncc1Cl (centres unmarked) | enzyme activity, inhibitor | 1 µM | remaining activity | 14.9%
N#Cc1ccc(NC(=O)Nc2ccccc2)cc1 | cell-free assay, competition with immobilised ligand | 25 µM | remaining binding | 100%
CS(=O)(=O)c1ccccc1Nc1nc(Nc2ccnc(CO)c2)ncc1Cl | enzyme activity, inhibitor | 1 µM | remaining activity | 4.41%
CCCCC(=O)Nc1ccc(-c2ccc3ncn(CCC)c(=O)c3c2)cn1 | binding, competition with immobilised ligand | 0.5 µM | remaining binding | 95%
COc1ccc2oc(-c3ccc4nc(N)oc4c3)c/c(=N\c3ccccc3NC(=O)CCN)c2c1 | binding | 1 µM | remaining binding | 96%
CNC(=O)c1ccccc1Nc1nc(Nc2ccc(CO)cc2)ncc1Cl | enzyme activity, inhibitor | 1 µM | remaining activity | 1.13%
C[C@]1(O)CCCN(c2nc(Nc3ccc(S(=O)(=O)N[C@H]4CC[C@H](CN5CCN(c6ccc(C7CCC(=O)NC7=O)cc6F)CC5)CC4)cc3F)ncc2C(F)(F)F)C1 (some centres unmarked) | binding, competition with immobilised ligand | 1 µM | remaining binding | 40%
Cc1ccc(NC(=O)c2ccnc(C(F)(F)F)c2)cc1-c1cc(OCCO)nc(N2CCOCC2)c1 | binding, competition with immobilised ligand | 1 µM | remaining binding | 90%
CO[C@@H]1[C@H](N(C)C(=O)c2ccccc2)C[C@H]2O[C@]1(C)n1c3ccccc3c3c4c(c5c6ccccc6n2c5c31)C(=O)NC4 | enzyme activity, inhibitor | 1 µM | inhibition | 92%
C1=C/COCc2cc(ccc2OCCN2CCCC2)Nc2nccc(n2)-c2cccc(c2)COC/1 | binding | 0.1 µM | remaining binding | 38%
CNS(=O)(=O)c1ccc(Nc2ncc(C(F)(F)F)c(N3CCC[C@](C)(O)C3)n2)c(C)c1 | binding, competition with immobilised ligand | 1 µM | remaining binding | 70%
